Assays:
[1] = Induction of proliferation of neonatal skin fibroblasts assessed as protein content per well at 5 uM after 48 hrs by […] relative to control; format: functional, Homo sapiens, Skin fibroblast
In short: (§1)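 Normal human neonatal skin fibroblasts NB1RGB seeded 5.0 × 10^4 cells/well in 96-well plates. Exposed 48 h to compound (DMSO, final 0.1%). Cellular protein content determined by BCA protein assay and expressed as % of vehicle control.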

[2] = Antiproliferative activity against mouse B16-4A5 cells at 5 uM after 72 hrs by WST-8 assay; format: functional
In short: (§2)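 Murine B16 melanoma 4A5 cells (DMEM 4.5 g/L glucose, 10% FBS) seeded 5.0 × 10^4 cells/well in 96-well plates and cultured 24 h. Then 72 h with 1 mM theophylline plus compound (DMSO, final 0.1%). Cells washed with PBS, WST-8 formazan read at 450 nm (ref 655 nm). Inhibition (%) = [(A − B)/A] × 100 versus vehicle. Mean ± SEM, n = 4.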

[3] = Inhibition of melanogenesis in theophylline-stimulated mouse B16-4A5 cells at 5 uM after 72 hrs by microplate reader; format: functional; set-up: scale not given: the % may be the effect or the level left
In short: (§3)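 B16 melanoma 4A5 cells seeded 2.0 × 10^4 cells/well in 24-well plates and cultured 24 h. Then 72 h with compound plus 1 mM theophylline (DMSO, final 0.1%). Cells trypsin/EDTA-harvested, washed, lysed in 1 M NaOH (80 °C, 30 min). Lysate melanin read by OD at 405 nm (ref 655 nm). Inhibition (%) = [(A − B)/A] × 100 versus vehicle. Mean ± SEM, n = 4.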

[4] = Antiproliferative activity against mouse B16-4A5 cells at 10 uM after 72 hrs by WST-8 assay; format: functional; in short: as §2
[5] = Induction of proliferation of neonatal skin fibroblasts assessed as WST-8 formazan accumulation per well at 20 uM after 48 hrs by WST-8 assay relative to control; format: functional, Homo sapiens, Skin fibroblast
In short: (§4)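 Normal human neonatal skin fibroblasts NB1RGB (DMEM 1 g/L glucose, 10% FBS, 37 °C, 5% CO2) seeded 5.0 × 10^4 cells/well in 96-well plates. Incubated 48 h with compound (DMSO, final 0.1%). Water-soluble WST-8 formazan read at 450 nm (ref 655 nm) and expressed as % of vehicle control.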

[6] = Antiproliferative activity against mouse B16-4A5 cells at 20 uM after 72 hrs by WST-8 assay; format: functional; in short: as §2
[7] = Inhibition of melanogenesis in theophylline-stimulated mouse B16-4A5 cells at 20 uM after 72 hrs by microplate reader; format: functional; set-up: scale not given: the % may be the effect or the level left; in short: as §3
[8] = Induction of proliferation of neonatal skin fibroblasts assessed as WST-8 formazan accumulation per well at 5 uM after 48 hrs by WST-8 assay relative to control; format: functional, Homo sapiens, Skin fibroblast; in short: as §4
[9] = Induction of proliferation of neonatal skin fibroblasts assessed as protein content per well at 20 uM after 48 hrs […] relative to control; format: functional, Homo sapiens, Skin fibroblast; in short: as §1
[10] = Inhibition of melanogenesis in theophylline-stimulated mouse B16-4A5 cells at 10 uM after 72 hrs by microplate reader; format: functional; set-up: scale not given: the % may be the effect or the level left; in short: as §3
[11] = Induction of proliferation of neonatal skin fibroblasts assessed as protein content per well at 10 uM after 48 hrs by […] relative to control; format: functional, Homo sapiens, Skin fibroblast; in short: as §1
[12] = Induction of proliferation of neonatal skin fibroblasts assessed as WST-8 formazan accumulation per well at 10 uM after 48 hrs by WST-8 assay relative to control; format: functional, Homo sapiens, Skin fibroblast; in short: as §4
[13] = Induction of proliferation of neonatal skin fibroblasts assessed as protein content per well at 50 uM after 48 hrs by […] relative to control; format: functional, Homo sapiens, Skin fibroblast; in short: as §1
[14] = Induction of proliferation of neonatal skin fibroblasts assessed as WST-8 formazan accumulation per well at 50 uM after 48 hrs by WST-8 assay relative to control; format: functional, Homo sapiens, Skin fibroblast; in short: as §4
[15] = Inhibition of melanogenesis in theophylline-stimulated mouse B16-4A5 cells at 40 uM after 72 hrs by microplate reader; format: functional; set-up: scale not given: the % may be the effect or the level left; in short: as §3

Compound `CC1(C)CC[C@]2(C=O)[C@H](O)C[C@]3(C)C(=CC[C@@H]4[C@@]5(C)CC[C@H](O[C@@H]6O[C@H](C(=O)O)[C@@H](O)[C@H](O[C@@H]7O[C@H](CO)[C@H](O)[C@H](O)[C@H]7O[C@@H]7O[C@H](CO)[C@@H](O)[C@H](O)[C@H]7O)[C@H]6O[C@@H]6O[C@H](CO)[C@H](O)[C@H](O)[C@H]6O)C(C)(C)[C@@H]5CC[C@]43C)[C@@H]2C1` (relative stereo) has an Activity [1] of 120.4%, an Activity [2] of 17.4% and an Activity [3] of -19.7%. For the same compound, the Activity [4] was 55%, the Activity [5] was 102.2% and the Activity [6] was 52.8%. The Activity [7] was 91.6%, the Activity [8] was 102.1% and the Activity [9] was 110%. For the same compound, the Activity [10] was 16.3%, the Activity [11] was 120.3% and the Activity [12] was 102.5%.

`O.O=C1O[C@H]([C@@H](O)CO)C(O)=C1OP(=O)([O-])[O-].[Mg+2]` gave an Activity [1] of 112.8%, an Activity [5] of 122.8% and an Activity [8] of 109.2%. The Activity [9] was 117.4%, the Activity [11] was 109.6% and the Activity [12] was 123.7%.

`CCC/C=C\C(=O)O[C@H]1CC(C)(C)C[C@H]2C3=CC[C@@H]4[C@@]5(C)CC[C@H](O[C@@H]6O[C@H](C(=O)O)[C@@H](O)[C@H](O[C@@H]7O[C@H](CO)[C@H](O)[C@H](O)[C@H]7O[C@@H]7O[C@@H](C)[C@H](O)[C@@H](O)[C@H]7O)[C@H]6O[C@@H]6O[C@H](CO)[C@@H](O)[C@H](O)[C@H]6O)C(C)(C)[C@@H]5CC[C@@]4(C)[C@]3(C)[C@@H](O)[C@@H](O)[C@@]12CO` [SASANQUASAPONIN I] showed an Activity [13] of 44.8%, an Activity [14] of 16.4% and an Activity [11] of 71.5%. For the same compound, the Activity [12] was 34.9%.

Work on `C/C=C(\C)C(=O)O[C@H]1[C@H](OC(=O)/C(C)=C/C)[C@]2(CO)[C@H](O)[C@H](O)[C@]3(C)C(=CC[C@@H]4[C@@]5(C)CC[C@H](O[C@@H]6O[C@H](C(=O)O)[C@@H](O)[C@H](O[C@@H]7O[C@H](CO)[C@H](O)[C@H](O)[C@H]7O[C@@H]7O[C@@H](C)[C@H](O)[C@@H](O)[C@H]7O)[C@H]6O[C@@H]6O[C@H](CO)[C@@H](O)[C@H](O)[C@H]6O)C(C)(C)[C@@H]5CC[C@]43C)[C@@H]2CC1(C)C` [YUCHASAPONIN A] yielded an Activity [13] of 49.4%, an Activity [14] of 16.8% and an Activity [11] of 45.3%. For the same compound, the Activity [12] was 16.6%.

`C/C=C(/C)C(=O)O[C@H]1CC(C)(C)C[C@H]2C3=CC[C@@H]4[C@@]5(C)CC[C@H](O[C@@H]6O[C@H](C(=O)O)[C@@H](O)[C@H](O[C@@H]7O[C@H](CO)[C@H](O)[C@H](O)[C@H]7O[C@@H]7O[C@@H](C)[C@H](O)[C@@H](O)[C@H]7O)[C@H]6O[C@@H]6O[C@H](CO)[C@@H](O)[C@H](O)[C@H]6O)C(C)(C)[C@@H]5CC[C@@]4(C)[C@]3(C)[C@@H](O)[C@@H](O)[C@@]12CO` [SASANQUASAPONIN III] gave an Activity [13] of 48.8%, an Activity [14] of 16.8% and an Activity [11] of 48.6%. It also gave an Activity [12] of 16.6%.

With `CC1(C)CC[C@]2(O)C(=O)C[C@]3(C)C(=CC[C@@H]4[C@@]5(C)CC[C@H](O[C@@H]6O[C@H](C(=O)O)[C@@H](O)[C@H](O[C@@H]7O[C@H](CO)[C@H](O)[C@H](O)[C@H]7O[C@@H]7O[C@H](CO)[C@@H](O)[C@H](O)[C@H]7O)[C@H]6O[C@H]6O[C@@H](CO)[C@@H](O)[C@@H](O)[C@@H]6O)C(C)(C)C5CC[C@]43C)[C@@H]2C1` (stereo not given in full) [CAMELLIOSIDE A] the Activity [1] was 120.8%, the Activity [2] was -3.8% and the Activity [3] was 12.1%. For the same compound, the Activity [4] was 5.1%, the Activity [5] was 113.6% and the Activity [6] was 19.7%. For the same compound, the Activity [7] was 74.9%, the Activity [8] was 114.6% and the Activity [9] was 113.8%. The Activity [10] was 36%, the Activity [11] was 126.9% and the Activity [12] was 114.3%.

In the case of `CC(=O)O[C@@H]1[C@H](O)[C@@H](O)[C@H](O[C@H]2[C@H](O[C@H]3CC[C@]4(C)[C@H]5CC=C6[C@@H]7CC(C)(C)CC[C@]7(O)C(=O)C[C@@]6(C)[C@]5(C)CC[C@H]4C3(C)C)O[C@H](C(=O)O)[C@@H](O)[C@@H]2O[C@@H]2O[C@H](CO)[C@H](O)[C@H](O)[C@H]2O[C@@H]2O[C@H](CO)[C@@H](O)[C@H](O)[C@H]2O)O[C@@H]1CO` [CAMELLIOSIDE B], the Activity [1] is reported as 122.3%, the Activity [2] is reported as 11.9% and the Activity [3] is reported as 33.1%. The Activity [4] was 26%, the Activity [5] was 132.1% and the Activity [6] was 49%. The Activity [7] was 95%, the Activity [8] was 111.5% and the Activity [9] was 130.1%. The Activity [10] was 64.6%, the Activity [11] was 130% and the Activity [12] was 121.5%.

For `C/C=C(\C)C(=O)O[C@H]1CC(C)(C)C[C@H]2C3=CC[C@@H]4[C@@]5(C)CC[C@H](O[C@@H]6O[C@H](C(=O)O)[C@@H](O)[C@H](O[C@@H]7O[C@H](CO)[C@H](O)[C@H](O)[C@H]7O[C@@H]7O[C@@H](C)[C@H](O)[C@@H](O)[C@H]7O)[C@H]6O[C@@H]6O[C@H](CO)[C@@H](O)[C@H](O)[C@H]6O)C(C)(C)[C@@H]5CC[C@@]4(C)[C@]3(C)[C@@H](O)[C@@H](O)[C@@]12CO` [SASANQUASAPONIN II], the Activity [13] was 48.9%, the Activity [14] was 16.5% and the Activity [11] was 53.9%. It also gave an Activity [12] of 16.8%.

For `CC1(C)CC[C@]2(O)[C@H](O)C[C@]3(C)C(=CC[C@@H]4[C@@]5(C)CC[C@H](O[C@@H]6O[C@H](C(=O)O)[C@@H](O)[C@H](O[C@@H]7O[C@H](CO)[C@H](O)[C@H](O)[C@H]7O[C@@H]7O[C@H](CO)[C@@H](O)[C@H](O)[C@H]7O)[C@H]6O[C@@H]6O[C@H](CO)[C@H](O)[C@H](O)[C@H]6O)C(C)(C)[C@@H]5CC[C@]43C)[C@@H]2C1` (relative stereo), the Activity [1] was 113.9%, the Activity [2] was 1.9% and the Activity [3] was 21.9%. The Activity [4] was 4.3%, the Activity [5] was 116.2% and the Activity [6] was 13.3%. It also gave an Activity [7] of 23.3%, an Activity [8] of 108.3% and an Activity [9] of 114.9%. It also gave an Activity [10] of 16.7%, an Activity [11] of 110.6% and an Activity [12] of 110%.

With `OC[C@H]1O[C@@H](Oc2ccc(O)cc2)[C@H](O)[C@@H](O)[C@@H]1O` [ARBUTIN] the Activity [15] was 18%, the Activity [7] was 13.3% and the Activity [10] was -0.1%.

Compound `CC1(C)CC[C@]2(CO)[C@H](O)C[C@]3(C)C(=CC[C@@H]4[C@@]5(C)CC[C@H](O[C@@H]6O[C@H](C(=O)O)[C@@H](O)[C@H](O[C@@H]7O[C@H](CO)[C@H](O)[C@H](O)[C@H]7O[C@@H]7O[C@H](CO)[C@@H](O)[C@H](O)[C@H]7O)[C@H]6O[C@@H]6O[C@H](CO)[C@H](O)[C@H](O)[C@H]6O)C(C)(C)[C@@H]5CC[C@]43C)[C@@H]2C1` [CAMELLIOSIDE D] has an Activity [1] of 110.7%, an Activity [2] of 16.1% and an Activity [3] of 0.3%. It also gave an Activity [4] of 16.3%, an Activity [5] of 108.6% and an Activity [6] of 29.5%. The Activity [7] was 8.3%, the Activity [8] was 107.6% and the Activity [9] was 94.7%. The Activity [10] was -6.2%, the Activity [11] was 113.1% and the Activity [12] was 98.6%.

From ChEMBL document CHEMBL2086299, “Melanogenesis inhibitory and fibroblast proliferation accelerating effects of noroleanane- and oleanane-type triterpene oligoglycosides from the flower buds of Camellia japonica” (2012)
